Experiment [1] addresses Rho-associated protein kinase 2 (Homo sapiens) (UniProt O75116). Briefly: Inhibition of human ROCK2 assessed as residual activity at 10 uM by KinaseProfiler assay. Put shortly: (§1)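 Radioactive phosphorylation assays were run by an outsourced profiling service. Each of 31 human kinases was tested with inhibitor at 10 µM. Residual activity is expressed as a percentage of the mean activity in positive-control wells, which contained all reaction components except inhibitor plus DMSO as solvent control.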

The target in experiment [2] is Dual specificity tyrosine-phosphorylation-regulated kinase 2 (Homo sapiens) (UniProt Q92630). Briefly: Inhibition of human DYRK2 assessed as residual activity at 10 uM by KinaseProfiler assay.
Experiment [3] concerns the target 5'-AMP-activated protein kinase catalytic subunit alpha-2 (Homo sapiens) (UniProt P54646). Briefly: Inhibition of human AMPKalpha2 assessed as residual activity at 10 uM by KinaseProfiler assay. The method in brief: as §1
In experiment [4] the target is Mitogen-activated protein kinase 9 (Homo sapiens) (UniProt P45984). Briefly: Inhibition of human JNK2alpha2 assessed as residual activity at 10 uM by KinaseProfiler assay. Put shortly: as §1
Experiment [5] has as its target T1, Mitogen-activated protein kinase 13 (Homo sapiens) (UniProt O15264).
T1 sequence (whole entry): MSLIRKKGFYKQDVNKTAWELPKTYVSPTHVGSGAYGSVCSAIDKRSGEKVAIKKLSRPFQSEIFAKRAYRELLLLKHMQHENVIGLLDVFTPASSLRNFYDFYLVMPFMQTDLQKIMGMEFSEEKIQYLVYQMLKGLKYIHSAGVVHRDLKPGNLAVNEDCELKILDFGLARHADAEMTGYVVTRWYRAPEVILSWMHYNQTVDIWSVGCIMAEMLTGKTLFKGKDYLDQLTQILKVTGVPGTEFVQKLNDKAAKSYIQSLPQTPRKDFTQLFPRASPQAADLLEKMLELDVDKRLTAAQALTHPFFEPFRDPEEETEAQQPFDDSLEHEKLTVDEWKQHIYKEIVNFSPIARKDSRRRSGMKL
Description: Inhibition of human SAPK4 assessed as residual activity at 10 uM by KinaseProfiler assay. The method in brief: as §1

Experiment [6] concerns the target Ribosomal protein S6 kinase alpha-5 (Homo sapiens) (UniProt O75582). Briefly: Inhibition of human MSK1 assessed as residual activity at 10 uM by KinaseProfiler assay. The method in brief: as §1
Experiment [7] deals with T2, MAP kinase-activated protein kinase 5 (Homo sapiens) (UniProt Q8IW41).
T2 sequence (whole entry): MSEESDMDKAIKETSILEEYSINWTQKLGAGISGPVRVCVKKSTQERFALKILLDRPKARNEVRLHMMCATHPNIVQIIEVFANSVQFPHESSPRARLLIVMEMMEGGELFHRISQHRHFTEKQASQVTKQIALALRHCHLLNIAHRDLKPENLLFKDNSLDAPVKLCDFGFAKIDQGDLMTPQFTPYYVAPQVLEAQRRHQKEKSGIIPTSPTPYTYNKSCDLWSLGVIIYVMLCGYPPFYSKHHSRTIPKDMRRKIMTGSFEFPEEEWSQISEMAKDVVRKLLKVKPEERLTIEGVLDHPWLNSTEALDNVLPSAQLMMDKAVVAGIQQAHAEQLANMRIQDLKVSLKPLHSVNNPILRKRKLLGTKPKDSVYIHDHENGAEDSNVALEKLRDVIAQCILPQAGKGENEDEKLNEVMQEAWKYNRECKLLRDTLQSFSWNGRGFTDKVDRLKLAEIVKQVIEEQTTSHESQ
Briefly: Inhibition of human PRAK assessed as residual activity at 10 uM by KinaseProfiler assay. The method in brief: as §1

Experiment [8] has as its target Tyrosine-protein kinase SYK (Homo sapiens) (UniProt P43405). Briefly: Inhibition of human Syk assessed as residual activity at 10 uM by KinaseProfiler assay. The method in brief: as §1
Experiment [9] deals with T3, 3-phosphoinositide-dependent protein kinase 1 (Homo sapiens) (UniProt O15530).
T3 sequence (whole entry): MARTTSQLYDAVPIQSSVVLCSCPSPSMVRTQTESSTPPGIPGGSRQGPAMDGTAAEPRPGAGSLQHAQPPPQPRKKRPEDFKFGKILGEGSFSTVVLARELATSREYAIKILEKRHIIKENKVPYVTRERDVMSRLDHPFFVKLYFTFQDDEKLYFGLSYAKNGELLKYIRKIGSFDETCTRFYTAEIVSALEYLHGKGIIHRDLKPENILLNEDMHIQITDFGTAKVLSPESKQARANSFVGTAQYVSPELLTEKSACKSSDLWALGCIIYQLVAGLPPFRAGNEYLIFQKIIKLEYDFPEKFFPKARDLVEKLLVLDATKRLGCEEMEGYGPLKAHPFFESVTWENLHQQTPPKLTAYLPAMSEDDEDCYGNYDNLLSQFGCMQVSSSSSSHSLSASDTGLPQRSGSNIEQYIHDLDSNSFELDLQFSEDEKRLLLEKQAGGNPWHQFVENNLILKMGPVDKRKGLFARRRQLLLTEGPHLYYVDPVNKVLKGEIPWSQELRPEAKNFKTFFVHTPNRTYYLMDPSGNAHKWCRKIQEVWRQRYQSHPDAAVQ
Description: Inhibition of human PDK1 assessed as residual activity at 10 uM by KinaseProfiler assay. Put shortly:
as §1

The test system of experiment [10] is SNU761. Description: Cytotoxicity against human SNU761 cells assessed as cell viability at 10 uM after 24 hrs by MTT assay. The class given is functional, cell-based. The method in brief: (§2)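 Lines from Korea Cell Line Bank, kept in RPMI1640 with serum and penicillin/streptomycin at 37 °C, 5% CO2. Seeded at 1 × 10⁴ cells/well and grown 24 h, then exposed to the inhibitor for 24 h. MTT added at 4 mg/mL final for 2 h, formazan taken up in DMSO, absorbance read at 570 nm. Run in quadruplicate.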
(In general: Formazan colour is commonly taken as a measure of viable cells.)

Experiment [11] has as its target Protein kinase C alpha type (Homo sapiens) (UniProt P17252). Briefly: Inhibition of human PKCalpha assessed as residual activity at 10 uM by KinaseProfiler assay. Put shortly:
as §1

The test system of experiment [12] is SNU484. Description: Cytotoxicity against human SNU484 cells assessed as cell viability at 10 uM after 24 hrs by MTT assay. It counts as functional, cell-based. Put shortly:
as §2

Experiment [13] deals with T4, Serine/threonine-protein kinase Chk1 (Homo sapiens) (UniProt O14757).
T4 sequence (whole entry): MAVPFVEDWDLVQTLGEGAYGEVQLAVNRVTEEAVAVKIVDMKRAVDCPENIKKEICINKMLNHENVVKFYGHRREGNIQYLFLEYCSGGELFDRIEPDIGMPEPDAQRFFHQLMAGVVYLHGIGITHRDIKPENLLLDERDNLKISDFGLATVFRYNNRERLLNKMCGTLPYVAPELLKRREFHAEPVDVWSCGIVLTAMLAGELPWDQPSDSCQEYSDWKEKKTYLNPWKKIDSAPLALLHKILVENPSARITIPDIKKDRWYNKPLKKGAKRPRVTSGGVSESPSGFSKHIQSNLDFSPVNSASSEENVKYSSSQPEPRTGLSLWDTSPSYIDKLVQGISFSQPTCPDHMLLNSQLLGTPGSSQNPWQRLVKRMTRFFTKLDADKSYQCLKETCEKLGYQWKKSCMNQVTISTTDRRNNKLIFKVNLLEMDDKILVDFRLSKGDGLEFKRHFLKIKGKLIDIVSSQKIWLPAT
Briefly: Inhibition of human CHK1 assessed as residual activity at 10 uM by KinaseProfiler assay. The method in brief:
as §1

For experiment [14], the species on record is Homo sapiens. Description: Inhibition of human CK1 assessed as residual activity at 10 uM by KinaseProfiler assay. The method in brief:
as §1

Among the data in ChEMBL document CHEMBL3351625, “Ethyl 2-(benzylidene)-7-methyl-3-oxo-2,3-dihydro-5H-thiazolo[3,2-a]pyrimidine-6-carboxylate analogues as a new scaffold for protein kinase casein kinase 2 inhibitor” (Bioorg Med Chem, 2014) are Activity values, retold here.

Structures are written as SMILES. Calls of active or inactive are those of the source. No cut-off for these calls is given here.

Sequence of Mitogen-activated protein kinase 9 (Homo sapiens) (P45984 whole entry, looked up): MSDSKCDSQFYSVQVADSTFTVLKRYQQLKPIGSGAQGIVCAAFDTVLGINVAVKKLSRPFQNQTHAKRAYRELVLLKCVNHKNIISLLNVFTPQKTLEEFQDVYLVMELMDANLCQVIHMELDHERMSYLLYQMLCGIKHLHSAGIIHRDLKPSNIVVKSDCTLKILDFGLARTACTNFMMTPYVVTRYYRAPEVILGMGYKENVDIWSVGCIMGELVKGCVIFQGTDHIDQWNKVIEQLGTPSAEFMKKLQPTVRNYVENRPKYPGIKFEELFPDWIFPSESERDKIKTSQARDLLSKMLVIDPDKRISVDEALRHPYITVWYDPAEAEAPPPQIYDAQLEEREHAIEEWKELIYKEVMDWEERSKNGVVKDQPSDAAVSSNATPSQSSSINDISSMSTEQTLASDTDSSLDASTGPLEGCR
Sequence of Dual specificity tyrosine-phosphorylation-regulated kinase 2 (Homo sapiens) (Q92630 whole entry, looked up): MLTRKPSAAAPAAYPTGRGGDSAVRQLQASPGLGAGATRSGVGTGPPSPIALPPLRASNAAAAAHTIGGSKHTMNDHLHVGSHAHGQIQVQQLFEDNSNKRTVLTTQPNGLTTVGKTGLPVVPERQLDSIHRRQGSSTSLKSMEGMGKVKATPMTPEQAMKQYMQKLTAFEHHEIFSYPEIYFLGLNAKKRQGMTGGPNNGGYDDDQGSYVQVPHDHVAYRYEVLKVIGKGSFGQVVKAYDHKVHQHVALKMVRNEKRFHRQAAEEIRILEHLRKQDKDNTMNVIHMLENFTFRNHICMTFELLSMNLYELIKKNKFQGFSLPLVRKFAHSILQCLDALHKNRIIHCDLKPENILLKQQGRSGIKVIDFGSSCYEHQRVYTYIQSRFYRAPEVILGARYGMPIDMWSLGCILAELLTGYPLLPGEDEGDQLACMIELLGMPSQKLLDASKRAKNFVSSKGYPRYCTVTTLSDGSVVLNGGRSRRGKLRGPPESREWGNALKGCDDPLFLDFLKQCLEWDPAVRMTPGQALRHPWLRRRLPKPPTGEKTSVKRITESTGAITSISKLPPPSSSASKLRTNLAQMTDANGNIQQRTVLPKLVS
Sequence of 5'-AMP-activated protein kinase catalytic subunit alpha-2 (Homo sapiens) (P54646 whole entry, looked up): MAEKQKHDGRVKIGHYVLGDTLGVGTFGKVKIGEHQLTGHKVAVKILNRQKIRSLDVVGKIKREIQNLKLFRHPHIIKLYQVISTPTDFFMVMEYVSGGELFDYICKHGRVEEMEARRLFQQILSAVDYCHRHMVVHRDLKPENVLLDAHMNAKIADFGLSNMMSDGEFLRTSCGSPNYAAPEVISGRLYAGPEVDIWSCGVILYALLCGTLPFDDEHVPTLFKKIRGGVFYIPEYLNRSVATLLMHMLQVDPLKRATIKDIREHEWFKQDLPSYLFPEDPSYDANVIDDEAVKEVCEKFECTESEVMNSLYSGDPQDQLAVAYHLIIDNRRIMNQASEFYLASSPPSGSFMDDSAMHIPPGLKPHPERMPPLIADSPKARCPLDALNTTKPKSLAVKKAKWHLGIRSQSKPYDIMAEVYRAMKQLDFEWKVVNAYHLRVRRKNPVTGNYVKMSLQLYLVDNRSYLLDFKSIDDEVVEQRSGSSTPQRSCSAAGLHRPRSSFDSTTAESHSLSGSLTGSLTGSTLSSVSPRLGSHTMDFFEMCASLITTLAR
Sequence of Rho-associated protein kinase 2 (Homo sapiens) (O75116 whole entry, looked up): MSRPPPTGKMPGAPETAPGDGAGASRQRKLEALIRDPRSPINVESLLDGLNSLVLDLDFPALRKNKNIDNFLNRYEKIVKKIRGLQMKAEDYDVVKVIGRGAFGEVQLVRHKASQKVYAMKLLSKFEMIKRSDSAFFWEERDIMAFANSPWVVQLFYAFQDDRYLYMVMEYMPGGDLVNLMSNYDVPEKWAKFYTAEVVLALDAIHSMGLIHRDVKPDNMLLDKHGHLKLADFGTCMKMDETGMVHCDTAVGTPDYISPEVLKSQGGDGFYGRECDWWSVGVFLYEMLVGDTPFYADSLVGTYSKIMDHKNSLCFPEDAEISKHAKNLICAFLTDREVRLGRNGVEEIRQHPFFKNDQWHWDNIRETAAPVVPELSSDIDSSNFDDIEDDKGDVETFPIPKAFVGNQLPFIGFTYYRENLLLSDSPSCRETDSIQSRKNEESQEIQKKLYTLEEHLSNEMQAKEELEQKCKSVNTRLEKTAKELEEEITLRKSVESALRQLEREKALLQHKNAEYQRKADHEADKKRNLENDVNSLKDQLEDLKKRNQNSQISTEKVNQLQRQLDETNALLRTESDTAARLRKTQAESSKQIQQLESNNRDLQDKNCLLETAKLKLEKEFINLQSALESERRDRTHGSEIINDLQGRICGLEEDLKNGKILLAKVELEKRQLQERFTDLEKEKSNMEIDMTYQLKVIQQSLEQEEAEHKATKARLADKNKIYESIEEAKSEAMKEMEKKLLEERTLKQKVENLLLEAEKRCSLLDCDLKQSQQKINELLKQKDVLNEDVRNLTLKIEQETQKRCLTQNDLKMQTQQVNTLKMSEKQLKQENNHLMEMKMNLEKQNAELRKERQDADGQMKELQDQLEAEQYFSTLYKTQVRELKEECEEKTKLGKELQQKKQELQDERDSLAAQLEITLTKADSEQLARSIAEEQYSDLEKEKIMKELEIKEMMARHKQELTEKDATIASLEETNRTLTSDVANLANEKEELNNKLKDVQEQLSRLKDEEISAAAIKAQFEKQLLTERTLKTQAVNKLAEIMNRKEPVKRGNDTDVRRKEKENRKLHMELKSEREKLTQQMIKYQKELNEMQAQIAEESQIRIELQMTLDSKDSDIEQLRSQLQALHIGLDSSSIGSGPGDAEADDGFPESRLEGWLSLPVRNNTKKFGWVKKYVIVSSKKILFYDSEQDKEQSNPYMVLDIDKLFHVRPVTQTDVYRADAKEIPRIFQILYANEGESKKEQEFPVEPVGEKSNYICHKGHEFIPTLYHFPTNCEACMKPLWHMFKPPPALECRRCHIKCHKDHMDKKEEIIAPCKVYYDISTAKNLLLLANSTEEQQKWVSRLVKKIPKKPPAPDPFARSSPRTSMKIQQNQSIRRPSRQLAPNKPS
Sequence of Ribosomal protein S6 kinase alpha-5 (Homo sapiens) (O75582 whole entry, looked up): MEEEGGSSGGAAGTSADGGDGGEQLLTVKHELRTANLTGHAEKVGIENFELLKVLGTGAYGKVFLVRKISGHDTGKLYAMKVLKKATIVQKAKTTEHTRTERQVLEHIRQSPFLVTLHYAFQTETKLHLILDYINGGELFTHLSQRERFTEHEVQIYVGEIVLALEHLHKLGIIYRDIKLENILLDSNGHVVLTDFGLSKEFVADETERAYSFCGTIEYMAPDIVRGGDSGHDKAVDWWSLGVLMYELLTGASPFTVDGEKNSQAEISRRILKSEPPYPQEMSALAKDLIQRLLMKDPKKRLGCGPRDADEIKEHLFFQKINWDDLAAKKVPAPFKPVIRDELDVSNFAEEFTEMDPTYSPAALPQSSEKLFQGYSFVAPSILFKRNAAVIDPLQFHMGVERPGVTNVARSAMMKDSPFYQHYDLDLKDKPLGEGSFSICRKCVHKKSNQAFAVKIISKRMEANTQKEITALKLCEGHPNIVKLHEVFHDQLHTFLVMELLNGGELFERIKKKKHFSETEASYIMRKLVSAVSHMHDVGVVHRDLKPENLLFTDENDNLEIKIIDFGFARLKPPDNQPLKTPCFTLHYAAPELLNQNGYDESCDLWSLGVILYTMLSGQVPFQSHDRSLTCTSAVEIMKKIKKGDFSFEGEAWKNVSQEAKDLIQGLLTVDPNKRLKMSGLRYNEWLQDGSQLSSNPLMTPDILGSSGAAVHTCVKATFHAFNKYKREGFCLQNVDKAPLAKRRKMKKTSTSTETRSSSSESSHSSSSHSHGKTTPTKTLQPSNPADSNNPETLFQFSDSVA

On to `Brc1c(Br)c(Br)c2[nH]nnc2c1Br`, for which the Activity stood at 73% in experiment [1]; 2% in experiment [2]; 83% in [3]; 50% in experiment [4]; 106% in experiment [5]; 66% in [6]. Besides, the Activity in [7] turned out to be 60%; in [8], 87%; in [9] it was 93%; in [11], 106%; in experiment [13], 149%; in experiment [14], 51%. The outcome in [10] and in [12] was Active.

With `CCOC(=O)C1=C(C)N=c2s/c(=C\c3cc(O)c(O)c(O)c3)c(=O)n2C1c1ccc(Cl)cc1` (stereo not given), the Activity in [1] turned out to be 108%; in experiment [2], 118%; in experiment [3], 48%; in [4], 92%; in [5], 76%; in experiment [6], 124%. Also, the Activity in [7] amounted to 28%; in experiment [8], 28%; in experiment [9], 69%; in experiment [11], 91%; in [13] it was 127%; in experiment [14], 77%.

Regarding `CCOC(=O)C1=C(C)N=c2s/c(=C\c3ccc(O)c(O)c3)c(=O)n2C1c1ccc(Cl)cc1` (stereo not given), the Activity in experiment [1] turned out to be 89%; in [2], 14%; in experiment [3] it was 65%; in experiment [4], 91%; in experiment [5], 79%; in experiment [6], 127%. Also, the Activity worked out at 36% in experiment [7]; 77% in [8]; 78% in experiment [9]; 91% in [11]; 117% in experiment [13]; 50% in [14]. Also, the outcome in experiment [10] and in experiment [12] was Active.
